Screens from PubChem BioAssay.
ALR inh: inhibitors of human ALR sulfhydryl oxidase, primary screen, biochemical, H2O2 detection, HRP-luminol luminescence, single point | AID 485317, 2010 | purified ALR, DTT oxidation | inhibition, % (concentration not given with the values) | FAD-linked sulfhydryl oxidase ALR (Homo sapiens), P55789 | actives 3.8% (n = 290,000);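 active = mean replicate inhibition above about 79%, with every replicate also reaching it, limit read from the data; inconclusive = only one of the two criteria met; inactive = mean below limit and not every replicate reaching it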
Target sequence (P55789 whole entry, looked up): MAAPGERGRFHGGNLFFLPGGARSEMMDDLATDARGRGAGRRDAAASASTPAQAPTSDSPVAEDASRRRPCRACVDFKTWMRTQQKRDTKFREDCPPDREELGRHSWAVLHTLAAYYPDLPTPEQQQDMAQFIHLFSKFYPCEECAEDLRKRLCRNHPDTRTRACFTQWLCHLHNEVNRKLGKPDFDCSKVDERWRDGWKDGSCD
FAS TE block: FAS thioesterase domain inhibitors, primary screen, biochemical, fluorescence intensity, uHTS; recombinant FAS-TE, OMFH fluorogenic substrate, fluorescence endpoint; Fatty acid synthase (Homo sapiens), P49327; actives 0.67% (n = 360,000); inhibition, % at 15 µM; AID 602261, 2012;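 active = compounds whose normalised, plate-corrected inhibition of enzyme fluorescence in the single-dose primary screen is 50% or more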
Rtt109 Vps75: inhibitors of C. albicans Rtt109/Vps75 HAT, primary screen, biochemical, ThioGlo CoA-SH fluorescence, plate reader; purified Rtt109/Vps75, 4 h; inhibition, % at 34.9 µM; actives 0.16% (n = 330,000); AID 540336, 2011;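 active = inhibition of at least 50% in every replicate; inconclusive = best replicate reaches 50% inhibition but some replicates fall short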
Target sequence (Q5AAJ8 whole entry, looked up): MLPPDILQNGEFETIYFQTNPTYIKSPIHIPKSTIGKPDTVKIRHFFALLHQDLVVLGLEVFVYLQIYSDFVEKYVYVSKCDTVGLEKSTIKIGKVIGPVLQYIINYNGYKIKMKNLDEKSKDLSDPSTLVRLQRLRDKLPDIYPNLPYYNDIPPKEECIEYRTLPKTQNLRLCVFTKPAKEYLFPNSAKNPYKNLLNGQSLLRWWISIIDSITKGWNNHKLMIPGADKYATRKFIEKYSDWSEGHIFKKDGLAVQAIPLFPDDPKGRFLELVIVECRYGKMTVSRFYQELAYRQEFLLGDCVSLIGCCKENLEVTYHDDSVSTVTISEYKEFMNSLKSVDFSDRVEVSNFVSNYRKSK
UCH37 DUB inh: inhibitors of human UCH37 deubiquitinase, primary screen, biochemical, Ub-AMC cleavage, fluorescence | purified proteasome/UCH37 | inhibition, % (no concentration beside the values) | actives 0.33% (n = 330,000);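 active = mean inhibition over replicate wells above about 20%, limit read from the data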
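System: Proteasome-associated human UCH37 deubiquitinase; Input: 0.15 nM proteasome in added enzyme buffer; Also added: Ub-AMC substrate from 1 µM stock; Incubation: 30 min compound-proteasome preincubation then 25 min substrate reaction, room temperature; Detection: fluorescence, ex 355 nm, em 460 nm; Read-out: % inhibition of Ub-AMC cleavage fluorescence; Benchmarks: no-proteasome and no-compound wells.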
PfM18AAP inh-1: PfM18AAP inhibitors, malaria aminopeptidase, primary screen, biochemical, QFRET, recombinant enzyme | H-Glu-NHMec fluorogenic cleavage | M18 aspartyl aminopeptidase (Plasmodium falciparum 3D7) | inhibition, % at 7.35 µM | actives 1.2% (n = 290,000);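 active = inhibition above the campaign mean inhibition over all tested compounds plus 3 SD, cut at about 28% in these data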
HDAC3 inh: HDAC3 deacetylase inhibitors, primary screen, biochemical, fluorescence, cell-free homogeneous | inhibition, % at 8.3 µM | recombinant HDAC3, fluorogenic peptide/trypsin coupled | actives 0.15% (n = 320,000) | AID 2718, 2010 | Histone deacetylase 3 (Homo sapiens), O15379; in the data active = inhibition above about 26%, passing the limit was not always enough; inconclusive = no clear call, values can overlap the other calls
PfM18AAP inh-2: PfM18AAP inhibitors, malaria aminopeptidase, confirmation, biochemical, QFRET, recombinant enzyme, triplicate. shares compounds with PfM18AAP inh-1. H-Glu-NHMec fluorogenic cleavage. inhibition, % at 7.35 µM. actives 28% (n = 2,400);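 active = mean inhibition over replicate wells above the hit cutoff set for the earlier primary screen, cut at about 29% in these data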
CTSL1 confirm: cathepsin L1 inhibitors, retest, confirmation, counter-screen for PFM18AAP inhibitor project, biochemical, QFRET, triplicate. inhibition, % at 5.96 µM. shares compounds with PfM18AAP inh-1. 2,400 tested, under 10 active. purified cathepsin L1, Z-Leu-Arg-MCA fluorescence. AID 2178, 2009;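 active = average inhibition across replicates above the hit cutoff set in the earlier primary screen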
A number is an active result; - = inactive; ? = inconclusive; . = no result given. Sampled rows, rich in hits. Any-hit rate of the full collection: about 4.6%.

SMILES	ALR inh	FAS TE block	Rtt109 Vps75	UCH37 DUB inh	PfM18AAP inh-1	HDAC3 inh	PfM18AAP inh-2	CTSL1 confirm
CCN1CCc2c(sc(NC(=S)NC(=O)c3ccco3)c2C(N)=O)C1	-	-	.	.	33	-	-	-
CCOc1ccc(S(=O)(=O)N(CC(=O)NN=Cc2ccc(-c3ccc([N+](=O)[O-])cc3)o2)c2ccccc2)cc1	.	.	.	-	.	.	.	.
COc1ccc(Cc2nnc(N/N=C/c3ccc(O)cc3O)[nH]c2=O)cc1OC	.	-	-	.	39.1	-	45.6	-
Cc1nc(-c2ccc(O)c(O)c2)cs1	99	-	-	-	94	-	87	-
COc1cc(C=NNC(=O)c2cccnc2)cc2c1OCO2	.	.	.	-	.	.	.	.
C=CCn1c(SCC(=O)Nc2cc(C)on2)nnc1-c1ccccc1OC	-	-	-	-	.	-	.	.
CCCn1c(-c2ccc(F)cc2)n[nH]c1=S	-	-	-	-	35.5	-	-	-
Cc1ccc(CN2CCN(CC(=O)NC(C)CCc3ccccc3)C2=O)cc1 (stereo unspecified)	-	-	-	-	-	-	.	.
CC(C)c1ccc(NC2CCCN(C(=O)c3ccc(Cn4cnnn4)cc3)C2)cc1 (stereo unspecified)	-	-	-	-	-	?	.	.
Oc1ccc(-c2csc(-c3cccnc3)n2)cc1O	-	-	-	-	73	-	85	-
COc1ccc(NC(=S)NNc2ccc(S(=O)(=O)Nc3ccccc3C(=O)O)cc2[N+](=O)[O-])cc1	99	-	-	-	64	-	42	-
CC(C)(C)c1ccc(NNC(=O)C2CCC2)cc1	-	-	-	.	39.5	-	-	-
Oc1ccc(C=Nn2cc(-c3ccccc3)[nH]c2=S)cc1	.	.	.	-	.	.	.	.
O=C(Nn1cnnc1)c1cc2cc(Br)ccc2oc1=O	-	-	-	-	34	-	-	-
COc1ccc(NC2=C(NCCO)C(=O)c3ccccc3C2=O)cc1	-	-	-	-	-	-	.	.
S=c1[nH]nc(-c2ccco2)n1N=Cc1ccc(Cl)cc1Cl	.	.	.	-	.	.	.	.
CC(=O)NC(c1ccco1)c1ccc2cccnc2c1O (stereo unspecified)	-	-	-	-	48	-	-	-
C=CCNC(=S)NNC(=O)c1cc(O)ccc1O	98.5	-	-	-	39.0	-	28.9	-
CC(=NNC(=O)c1[nH]c2c([N+](=O)[O-])cc(C)cc2c1-c1ccccc1)c1cccnc1	.	.	.	-	.	.	.	.
COC(=O)C1C(O)=C(C=NCC(C)N=CC2=C(O)C(C(=O)OC)C(C)(C)CC2=O)C(=O)CC1(C)C (stereo unspecified)	-	-	-	-	47.0	-	-	-
Oc1ccc(/C=N/Nc2ccc(Cl)nn2)cc1O	99.5	-	.	.	47.3	.	-	-
CCn1c(SCC(=O)c2ccc(O)c(O)c2)nnc1-c1ccccc1OC	99	-	-	-	42	-	-	-
O=C1CSC(=S)N1/N=C/c1ccc2c(c1)OCCO2	.	-	-	.	34	-	-	-
Cc1c(C(Cc2ccccc2)=NO)c2ccccc2n1C	.	.	.	-	.	.	.	.
NS(=O)(=O)c1ccc(NNC(=O)c2cccs2)cc1	-	-	-	-	55	-	36	-
SMILES	ALR inh	FAS TE block	Rtt109 Vps75	UCH37 DUB inh	PfM18AAP inh-1	HDAC3 inh	PfM18AAP inh-2	CTSL1 confirm
Cc1cc(C=NNC(N)=O)c(C)c(CO)c1	.	.	.	-	.	.	.	.
O=C(NN=Cc1ccc([N+](=O)[O-])s1)c1cccc(Br)c1	.	.	.	-	.	.	.	.
Cc1ccccc1NC(=O)NNC(=O)c1ccc2ccccc2c1O	-	-	-	-	34	-	-	-
O=C(O)[C@H]1CCCN1S(=O)(=O)c1cccc2cccnc12	.	-	-	-	.	-	.	.
CCN(CC)CCn1c(SCC(=O)Nc2cccc(OC)c2)nc2c(sc3ccccc32)c1=O	.	-	-	-	-	-	.	.
COc1ccc(N2C(N)=C(C#N)C(c3ccsc3)C3=C2CCCC3=O)c(OC)c1 (stereo unspecified)	.	-	-	-	35	.	-	-
Cc1nn(C)c(Sc2ccccc2N)c1[N+](=O)[O-]	98	-	153	-	39	-	-	-
Cc1ccc2nc(-c3ccc(O)c(O)c3)cn2c1	99	-	-	.	70	-	55	-
CCc1c(O)c(C(C)=NO)c(=O)n(-c2ccccc2)c1-c1ccccc1	.	.	.	-	.	.	.	.
Cc1cc(=O)[nH]c(N/N=C/c2ccc(O)c(O)c2)n1	99.4	-	-	.	45.0	-	-	-
Cc1ccc(C(=O)n2cnnc2N)cc1C	-	-	-	-	44	?	57	-
CCCCCC(=O)NN=Cc1ccc(N(C)C)cc1	.	.	.	-	.	.	.	.
CC(C)(C)Cc1nnc(NC(=O)CSc2ccccc2)s1	-	-	-	-	39.6	-	-	-
COc1cc(OC)c(C2CC(=O)N3CN(c4ccccc4)CSC3=C2C#N)cc1OC (stereo unspecified)	-	-	-	-	39	42	-	-
CCOc1ccccc1NC(=O)Nn1cnnc1	-	-	-	-	60	-	44	-
COC(=O)C(=NNc1ccccc1Cl)Sc1nnc(C(O)c2ccccc2)n1-c1ccccc1 (stereo unspecified)	.	.	.	-	.	.	.	.
CCn1c(-c2ccc(C)cc2)n[nH]c1=S	-	-	-	-	-	?	.	.
CC(Oc1cc(Cl)ccc1Cl)C(=O)NN=Cc1ccnn1C (stereo unspecified)	.	.	.	-	.	.	.	.
Cc1nn(C)c(C)c1C=NN=C1CCC2C3CCc4cc(O)ccc4C3CCC12C (stereo unspecified)	.	.	.	-	.	.	.	.
N#C/C(=C\c1coc2ccc(O)cc2c1=O)C(=O)Nc1nc2ccccc2s1	-	-	-	-	50.8	-	-	-
O=C1/C(=C/c2cccnc2)SC(=S)N1c1ccccc1	-	-	-	-	-	-	.	.
O=c1oc2ccccc2c2oc3cc(O)c(O)cc3c12	.	-	-	-	68.4	-	73.8	-
CCCCCCCC(=O)NN=Cc1ccc(Br)cc1	.	.	.	-	.	.	.	.
CC(=O)c1ccc(NC(=O)c2sc3nc(N4CCOCC4)c4c(c3c2N)CCCC4)cc1	-	-	-	-	43	-	-	-
COc1cc(/C=C2\NC(=S)N(C)C2=O)ccc1O	99	-	-	-	36	-	-	-
